Measurements as given in ChEMBL document CHEMBL1128278, “Design, synthesis, and structure--activity relationship studies for a new imidazole series of J774 macrophage specific acyl-CoA:cholesterol acyltransferase (ACAT) inhibitors” (J Med Chem, 1995).

Tests used:
[1] = target: T1, Sterol O-acyltransferase 1 (Rattus norvegicus, UniProt O70536); test: Concentration required to inhibit 50% activity of Acyl coenzyme A:cholesterol acyltransferase 1 in vitro using rat liver microsome.; assay type: microsomes
T1 sequence (O70536 whole entry): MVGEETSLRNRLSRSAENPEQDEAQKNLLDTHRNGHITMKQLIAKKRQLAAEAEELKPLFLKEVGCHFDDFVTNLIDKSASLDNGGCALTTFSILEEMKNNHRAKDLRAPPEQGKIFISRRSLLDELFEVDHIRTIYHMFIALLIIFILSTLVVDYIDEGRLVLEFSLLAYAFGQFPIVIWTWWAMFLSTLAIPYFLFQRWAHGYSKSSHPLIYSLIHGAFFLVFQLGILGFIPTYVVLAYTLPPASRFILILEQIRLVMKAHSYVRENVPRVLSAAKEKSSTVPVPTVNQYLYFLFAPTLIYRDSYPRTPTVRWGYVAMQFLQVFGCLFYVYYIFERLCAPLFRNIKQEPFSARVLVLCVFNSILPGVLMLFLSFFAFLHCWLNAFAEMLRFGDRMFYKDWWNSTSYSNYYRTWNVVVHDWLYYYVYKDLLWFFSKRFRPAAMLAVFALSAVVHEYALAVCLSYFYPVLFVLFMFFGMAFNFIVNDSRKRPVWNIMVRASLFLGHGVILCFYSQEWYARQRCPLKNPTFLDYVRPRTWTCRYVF
Summary of the method: (§1)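 Rat liver microsomes; ACAT activity read as [14C]cholesteryl oleate formed from [14C]oleoyl-CoA (pmol/min/mg). Inhibitors added in 5 µL DMSO. Duplicate assays with at least four inhibitor concentrations bracketing the IC50; IC50 is the concentration giving 50% inhibition of ACAT activity. Average range of replicates ±17%.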

[2] = Acyl coenzyme A:cholesterol acyltransferase inhibition in cell culture measured in murine J774 macrophages.
[3] = Acyl coenzyme A:cholesterol acyltransferase activity was determined in J774 macrophages by measuring the formation of labeled cholesteryl oleate (pmol/midmg) from [14C]oleoyl-CoA; assay type: functional
Summary of the method: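 J774 cells grown in high-glucose DMEM with 10% FBS at 37 °C, 6% CO2, then harvested for microsome preparation. ACAT activity in these microsomes measured as in the hepatic assay, as [14C]cholesteryl oleate formed from [14C]oleoyl-CoA, with inhibitors in DMSO. IC50 taken as the concentration giving 50% inhibition.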

[4] = system: J774; test: Concentration required to inhibit 50% activity of J774 macrophage cholesterol esterification; assay type: functional, cell-based; settings: Mus musculus
Summary of the method: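 Intact J774A.1 cells, seeded at 3 x 10^4 cells/cm2 and grown 36 h, then loaded 17 h with ac-LDL in 10% FBS-DMEM. Inhibitors in DMSO (1.0% final) for 4 h, with [14C]oleate–BSA for the last 2 h. Cholesteryl ester separated by TLC and counted (nmol/h/mg Lowry protein).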

[5] = target: T1, Sterol O-acyltransferase 1; test: ACAT activity was determined in rat hepatic microsomes by measuring the formation of labeled cholesteryl oleate (pmol/midmg) from [14C]oleoyl-CoA; assay type: functional, Liver; summary of the method: as §1
[6] = Acyl coenzyme A:cholesterol acyltransferase inhibition in cell culture measured in murine IC-21 macrophages.

| SMILES | IC50 [2] | IC50 ([1]; read-out: IC50) | other results |
| --- | --- | --- | --- |
| CCCCCCCN(CCCCCSc1nc(-c2ccc(O)cc2)c(-c2ccc(O)cc2)[nH]1)C(=O)Nc1ccc(F)cc1F | 4750 nM | 2400 nM |  |
| CCCCCCCN(CCCCCSc1nc(-c2ccc(SC)cc2)c(-c2ccc(SC)cc2)[nH]1)C(=O)Nc1ccc(F)cc1F | 50 nM | 70 nM |  |
| CCCCCCCN(CCCCCSc1nc(-c2ccc(OC)cc2)c(-c2ccc(OC)cc2)[nH]1)C(=O)CC1CCCCC1 | 29 nM | 11 nM |  |
| CCCCCCCN(CCCCCSc1nc(-c2cccs2)c(-c2cccs2)[nH]1)C(=O)Nc1ccc(F)cc1F | 940 nM | 60 nM |  |
| CCCCCCCN(CCCCCSc1nc2c([nH]1)-c1ccccc1Oc1ccccc1-2)C(=O)Nc1ccc(F)cc1F | 1720 nM | 60 nM |  |
| CN(CCSc1nc(-c2ccccc2)c(-c2ccccc2)[nH]1)CCN(CCN1CCOCC1)C(=O)Nc1ccc(F)cc1F | 2740 nM | 240 nM |  |
| COCCOCCN(CCCCCSc1nc(-c2ccc(OC)cc2)c(-c2ccc(OC)cc2)[nH]1)C(=O)Nc1ccc(F)cc1F | 250 nM | 340 nM |  |
| CCCCCCCN(CCCCCSc1nc(-c2ccc(S(C)(=O)=O)cc2)c(-c2ccc(S(C)(=O)=O)cc2)[nH]1)C(=O)Nc1ccc(F)cc1F | 2020 nM | > 50000 nM |  |
| CCCCCCCN(CCCCCSc1nc(-c2ccc(F)cc2)c(-c2ccc(F)cc2)[nH]1)C(=O)Nc1ccc(F)cc1F | 3500 nM | 40 nM |  |
| COc1ccc(-c2nc(SCCCCCN(CCOCCO)C(=O)Nc3ccc(F)cc3F)[nH]c2-c2ccc(OC)cc2)cc1 | 840 nM | 230 nM |  |
| CCCCCCCN(CCCCCSc1nc(-c2ccc(N(C)C)cc2)c(-c2ccc(N(C)C)cc2)[nH]1)C(=O)Oc1ccccc1 | 60 nM | 120 nM |  |
| CCCCCCCN(CCCCCSc1nc(-c2ccc(OC)cc2)c(-c2ccc(OC)cc2)[nH]1)C(=O)Nc1ccc(F)cc1F | 80 nM | 140 nM |  |
| CCCCCCCN(CCCCCSc1nc(-c2ccc(OC)cc2)c(-c2ccc(OC)cc2)[nH]1)C(=O)Oc1ccccc1 | 32 nM | 640 nM |  |
| CCCCCCCN(CCCCCSc1nc(CCC)c(CCC)[nH]1)C(=O)Nc1ccc(F)cc1F | 2700 nM | 60 nM |  |
| CCCCCCCN(CCCCCSc1nc(-c2ccco2)c(-c2ccco2)[nH]1)C(=O)Nc1ccc(F)cc1F | 450 nM | 200 nM |  |
| CCCCCCCN(CCCCCSc1nc(-c2ccc(C)cc2)c(-c2ccc(C)cc2)[nH]1)C(=O)Nc1ccc(F)cc1F | 290 nM | 80 nM |  |
| CCCCCCCN(CCCCCSc1nc2c([nH]1)-c1ccccc1OCOc1ccccc1-2)C(=O)Nc1ccc(F)cc1F | 840 nM | 30 nM |  |
| CCCCN(C)CCN(CCOCCSc1nc(-c2ccc(OC)cc2)c(-c2ccc(OC)cc2)[nH]1)C(=O)Nc1ccc(F)cc1F |  | 1500 nM | IC50 [6]: 630 nM |
| CCCCCCCN(CCCCCSc1nc(C(C)C)c(C(C)C)[nH]1)C(=O)Nc1ccc(F)cc1F | 640 nM | 20 nM |  |
| CCCCCCCN(CCCCCSc1nc(-c2ccc(C(F)(F)F)cc2)c(-c2ccc(C(F)(F)F)cc2)[nH]1)C(=O)Nc1ccc(F)cc1F | 25000 nM | 39900 nM |  |
| CCCCCCCN(CCCCCSc1nc(-c2ccccn2)c(-c2ccccn2)[nH]1)C(=O)Nc1ccc(F)cc1F | 2250 nM | 1000 nM |  |
| CCCCCCCN(CCCCCSc1nc(-c2ccc(N(C)C)cc2)c(-c2ccc(N(C)C)cc2)[nH]1)C(=O)CC1CCCCC1 | 16 nM | 50 nM |  |
| CCCCCCCN(CCCCCSc1nc(-c2ccc(N(C)C)cc2)c(-c2ccc(N(C)C)cc2)[nH]1)C(=O)Nc1ccc(F)cc1F | 80 nM | 50 nM |  |
| COc1ccc(-c2nc(SCCCCCN(CCN3CCOCC3)C(=O)Nc3ccc(F)cc3F)[nH]c2-c2ccc(OC)cc2)cc1 | 1340 nM | 270 nM |  |
| CCCCCCCN(CCCCCSc1nc(C2CCCCC2)c(C2CCCCC2)[nH]1)C(=O)Nc1ccc(F)cc1F | 640 nM | 20 nM |  |

More lines, main results first:

| IC50 [2] | IC50 ([1]; read-out: IC50) | SMILES | other results |
| --- | --- | --- | --- |
| 7510 nM |  | COCCOCCN(CCCCCSc1nc(-c2ccc(N(C)C)cc2)c(-c2ccc(N(C)C)cc2)[nH]1)C(=O)NC(C)C | IC50 [1]: Not Active |
| 3 nM | 80 nM | CCCCCCCN(CCCCCSc1nc(-c2ccc(N(C)C)cc2)c(-c2ccc(N(C)C)cc2)[nH]1)C(=O)NC(C)C | IC50 [3]: 0.6 nM; IC50 [4]: 4 nM; IC50 [5]: 80 nM |
| 4 nM | 160 nM | CCCCCCCN(CCCCCSc1nc(-c2ccc(OC)cc2)c(-c2ccc(OC)cc2)[nH]1)C(=O)NC(C)C |  |
| 2180 nM | 80 nM | CCN(CC)CCN(CCCCCSc1nc(-c2ccccc2)c(-c2ccccc2)[nH]1)C(=O)Nc1ccc(F)cc1F |  |
| 1470 nM | 170 nM | CCCCCCCN(CCN(C)CCSc1nc(-c2ccccc2)c(-c2ccccc2)[nH]1)C(=O)Nc1ccc(F)cc1F |  |
| 6840 nM | 90 nM | CC(C)NC(=O)N(CCCCCSc1nc(-c2ccccc2)c(-c2ccccc2)[nH]1)CCOCCO |  |
| 990 nM | 190 nM | CCCCCCCN(CCOCCSc1nc(-c2ccccc2)c(-c2ccccc2)[nH]1)C(=O)NC(C)C |  |
| 880 nM | 70 nM | O=C(Nc1ccc(F)cc1F)N(CCCCCSc1nc(-c2ccccc2)c(-c2ccccc2)[nH]1)CCN1CCOCC1 |  |
| 2400 nM | 260 nM | CCCCCCCN(CCN(C)CCSc1nc(-c2ccccc2)c(-c2ccccc2)[nH]1)C(=O)NC(C)C |  |
| 2070 nM | 350 nM | CCCCCCCN(CCCCCSc1nc(-c2ccccc2OC)c(-c2ccccc2OC)[nH]1)C(=O)Nc1ccc(F)cc1F |  |
| 4010 nM | 50 nM | CCOCCOCCN(CCCCCSc1nc(-c2ccccc2)c(-c2ccccc2)[nH]1)C(=O)Nc1ccc(F)cc1F |  |
| 3980 nM | 80 nM | CCCCCCCN(CCOCCSc1nc(-c2ccccc2)c(-c2ccccc2)[nH]1)C(=O)Nc1ccc(F)cc1F |  |
| 360 nM | 500 nM | COCCOCCN(CCCCCSc1nc(-c2ccc(OC)cc2)c(-c2ccc(OC)cc2)[nH]1)C(=O)NC(C)C |  |
| 40 nM | 280 nM | CCOCCOCCN(CCCCCSc1nc(-c2ccc(SC)cc2)c(-c2ccc(SC)cc2)[nH]1)C(=O)NC(C)C |  |
| 6740 nM | 40 nM | O=C(Nc1ccc(F)cc1F)N(CCCCCSc1nc(-c2ccccc2)c(-c2ccccc2)[nH]1)CCOCCO |  |
| 2420 nM | 480 nM | COc1ccc(-c2nc(SCCCOCCN(CCOCCO)C(=O)NC(C)C)[nH]c2-c2ccc(OC)cc2)cc1 |  |
| 3020 nM | 30 nM | CCOCCOCCN(CCCCCSc1nc(-c2ccccc2)c(-c2ccccc2)[nH]1)C(=O)NC(C)C |  |
| 6280 nM | 350 nM | CC(C)NC(=O)N(CCN(C)CCSc1nc(-c2ccccc2)c(-c2ccccc2)[nH]1)CCN1CCOCC1 |  |
| 1000 nM |  | COc1ccc(-c2nc(SCCCCCN(CCCCCO)C(=O)NC(C)C)[nH]c2-c2ccc(OC)cc2)cc1 |  |
| 500 nM | 2300 nM | CCCCCCCN(CCOCCSc1nc(-c2ccc(OC)cc2)c(-c2ccc(OC)cc2)[nH]1)C(=O)Nc1ccc(F)cc1F |  |
| 1750 nM | 70 nM | CCCCOCCN(CCCCCSc1nc(-c2ccccc2)c(-c2ccccc2)[nH]1)C(=O)Nc1ccc(F)cc1F |  |
| 580 nM | 660 nM | CCN(CC)CCN(CCCCCSc1nc(-c2ccccc2)c(-c2ccccc2)[nH]1)C(=O)NC(C)C |  |
| 360 nM | 40 nM | CCCCCCCN(CCCCCSc1nc(-c2cccc(OC)c2)c(-c2cccc(OC)c2)[nH]1)C(=O)Nc1ccc(F)cc1F |  |
| 840 nM | 190 nM | CCCCOCCN(CCCCCSc1nc(-c2ccccc2)c(-c2ccccc2)[nH]1)C(=O)NC(C)C |  |
| 340 nM | 850 nM | CCCCCCCN(CCOCCSc1nc(-c2ccc(OC)cc2)c(-c2ccc(OC)cc2)[nH]1)C(=O)NC(C)C |  |
| 1000 nM |  | CCCCCCCN(CCCCCSc1nc(-c2ccccc2)c(-c2ccccc2)[nH]1)C(=O)Nc1ccc(F)cc1F [LECIMIBIDE] | IC50 [3]: 25 nM; IC50 [4]: 1000 nM |
